Assay results published in ChEMBL document CHEMBL1126849, “Synthesis of A-ring fluorinated derivatives of (17 alpha,20E/Z)-[125I]iodovinylestradiols: effect on receptor binding and receptor-mediated target tissue uptake” (J Med Chem, 1993).

Key:
[1] = tested on: Rattus norvegicus; experiment: Biodistribution in spleen of immature female rat after 3 hour administration of 3 micro Ci (111 kBq) in the absence of 60 microg estradiol; format: ADME, organism-based; conditions: in vivo
Outline: (§1)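 Immature female Long Evans rats (21–24 days, 45–70 g), three to five per group, given 125I-labeled steroid (3 μCi, 111 kBq) by lateral tail vein without anesthesia. Vehicle: ethanol diluted in saline with 1% Tween-80, final ethanol 9%, 0.22 μm filtered. +E2 groups received 60 μg unlabeled estradiol co-injected. Killed under ether at set times; tissues KCl-washed, blotted, weighed, gamma counted; %ID/g, mean with SE.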

[2] = biological target: Estrogen receptor (Mus musculus) (UniProt O08537+P19785); experiment: Relative binding affinity (RBA) against murine cytoplasmic estrogen receptor incubated at 0-4 degree Celsius for 18 hours; format: protein assay
Outline: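 Competitive binding on murine uterine cytoplasmic extract with 20 nM [3H]estradiol and competitor steroids at 2 nM–20 μM, incubated 18 h at 0–4 °C. RBA = 100 × ratio of […] concentration giving 50% competition for specific binding. Mean of three experiments with SD.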

[3] = tested on: Rattus norvegicus; experiment: Biodistribution in blood of immature female rat after 1 hr administration of 3 micro Ci (111 kBq) in the presence of (+E2); format: ADME, organism-based; conditions: in vivo
Outline: (§2)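 Immature female Long Evans rats (21–24 days, 45–70 g), unanesthetized in retention cages, given 3 µCi (111 kBq) 125I-labeled steroid i.v. via lateral tail vein. Vehicle was ethanol diluted in saline containing 1% Tween-80, giving 9% ethanol final. The blocking group received 60 µg unlabeled estradiol co-injected. Rats were killed under ether by axillary bleeding, and tissues were KCl-washed and gamma-counted. Data are %ID/g, mean ± SE, n=3–5.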

[4] = tested on: Rattus norvegicus; experiment: Biodistribution in blood of immature female rat after 12 hour administration of 3 micro Ci (111 kBq) in the absence of 60 microg estradiol; format: ADME, organism-based; conditions: in vivo; outline: as §2
[5] = tested on: Rattus norvegicus; experiment: Biodistribution in kidney of immature female rat after 12 hour administration of 3 micro Ci (111 kBq) in the absence of 60 microg estradiol; format: ADME, organism-based; conditions: in vivo; outline: as §2
[6] = tested on: Rattus norvegicus; experiment: Biodistribution in uterus of immature female rat after 12 hour administration of 3 micro Ci (111 kBq) in the absence of 60 microg estradiol; format: ADME, organism-based; conditions: in vivo
Outline: (§3)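 Immature female Long Evans rats (21–24 days, 45–70 g), 3–5 per group, unanesthetized in retention cages, given 3 μCi (111 kBq) 125I-labeled steroid by lateral tail vein. Vehicle: ethanol diluted with saline containing 1% Tween-80, final ethanol 9%. +E2 group co-injected 60 μg unlabeled estradiol (1 h only). Killed under ether; tissues KCl-washed, weighed, gamma-counted. Output: %ID/g (mean, SE) and uterus to blood or nontarget (muscle, spleen, lungs) ratios.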

[7] = tested on: Rattus norvegicus; experiment: Biodistribution in blood of immature female rat after 3 hour administration of 3 micro Ci (111 kBq) in the absence of 60 microg estradiol; format: ADME, organism-based; conditions: in vivo; outline: as §2
[8] = tested on: Rattus norvegicus; experiment: Biodistribution in uterus / blood of immature female rat after 1 hr administration of 3 micro Ci (111 kBq) in the absence of 60 microg estradiol; format: ADME, organism-based; conditions: in vivo
Outline: (§4)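 Same in vivo procedure: immature female Long Evans rats (21–24 days), three to five per group, 3 μCi (111 kBq) tracer i.v. via tail vein in 9% ethanol/saline/1% Tween-80, ± 60 μg estradiol co-injected at 1 h. Uterus %ID/g (gamma counting) divided by blood, or by nontarget organ (muscle, spleen, lungs), %ID/g to give ratios.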

[9] = tested on: Rattus norvegicus; experiment: Biodistribution in uterus / blood of immature female rat after 5 hour administration of 3 micro Ci (111 kBq) in the absence of 60 microg estradiol; format: ADME, organism-based; conditions: in vivo; outline: as §4
[10] = tested on: Rattus norvegicus; experiment: Biodistribution in uterus / spleen, muscle, lungs of immature female rat after 1 hr administration of 3 micro Ci (111 kBq) in the absence of 60 microg estradiol; format: ADME, organism-based; conditions: in vivo; outline: as §4
[11] = tested on: Rattus norvegicus; experiment: Biodistribution in kidney of immature female rat after 3 hour administration of 3 micro Ci (111 kBq) in the absence of 60 microg estradiol; format: ADME, organism-based; conditions: in vivo; outline: as §2
[12] = tested on: Rattus norvegicus; experiment: Biodistribution in liver of immature female rat after 5 hour administration of 3 micro Ci (111 kBq) in the absence of 60 microg estradiol; format: ADME, organism-based; conditions: in vivo; outline: as §2
[13] = tested on: Rattus norvegicus; experiment: Biodistribution in spleen of immature female rat after 12 hour administration of 3 micro Ci (111 kBq) in the absence of 60 microg estradiol; format: ADME, organism-based; conditions: in vivo; outline: as §1
[14] = tested on: Rattus norvegicus; experiment: Biodistribution in uterus / spleen, muscle, lungs of immature female rat after 12 hour administration of 3 micro Ci (111 kBq) in the absence of 60 microg estradiol; format: ADME, organism-based; conditions: in vivo; outline: as §3
[15] = tested on: Rattus norvegicus; experiment: Biodistribution in spleen of immature female rat after 5 hour administration of 3 micro Ci (111 kBq) in the absence of 60 microg estradiol; format: ADME, organism-based; conditions: in vivo; outline: as §1
[16] = tested on: Rattus norvegicus; experiment: Biodistribution in kidney of immature female rat after 1 hr administration of 3 micro Ci (111 kBq) in the presence of (+E2); format: ADME, organism-based; conditions: in vivo; outline: as §2
[17] = tested on: Rattus norvegicus; experiment: Biodistribution in muscle of immature female rat after 1 hr administration of 3 micro Ci (111 kBq) in the absence of 60 microg estradiol; format: ADME, organism-based, Muscle tissue; conditions: in vivo; outline: as §1
[18] = tested on: Rattus norvegicus; experiment: Biodistribution in uterus / spleen, muscle, lungs of immature female rat after 1 hr administration of 3 micro Ci (111 kBq) in the presence of (+E2); format: ADME, organism-based; conditions: in vivo; outline: as §4
[19] = tested on: Rattus norvegicus; experiment: Biodistribution in thyroid of immature female rat after 5 hour administration of 3 micro Ci (111 kBq) in the absence of 60 microg estradiol; format: ADME, organism-based, Thyroid gland; conditions: in vivo; outline: as §1
[20] = tested on: Rattus norvegicus; experiment: Biodistribution in fat of immature female rat after 1 hr administration of 3 micro Ci (111 kBq) in the absence of 60 microg estradiol; format: ADME, organism-based, Adipose tissue; conditions: in vivo; outline: as §2
[21] = tested on: Rattus norvegicus; experiment: Biodistribution in lungs of immature female rat after 12 hour administration of 3 micro Ci (111 kBq) in the absence of 60 microg estradiol; format: ADME, organism-based, Lung; conditions: in vivo; outline: as §1
[22] = tested on: Rattus norvegicus; experiment: Biodistribution in lungs of immature female rat after 1 hr administration of 3 micro Ci (111 kBq) in the presence of (+E2); format: ADME, organism-based, Lung; conditions: in vivo; outline: as §2
[23] = tested on: Rattus norvegicus; experiment: Biodistribution in uterus of immature female rat after 1 hr administration of 3 micro Ci (111 kBq) in the absence of 60 microg estradiol; format: ADME, organism-based; conditions: in vivo; outline: as §3
[24] = tested on: Rattus norvegicus; experiment: Biodistribution in fat of immature female rat after 1 hr administration of 3 micro Ci (111 kBq) in the presence of (+E2); format: ADME, organism-based, Adipose tissue; conditions: in vivo; outline: as §2
[25] = tested on: Rattus norvegicus; experiment: Biodistribution in lungs of immature female rat after 3 hour administration of 3 micro Ci (111 kBq) in the absence of 60 microg estradiol; format: ADME, organism-based, Lung; conditions: in vivo; outline: as §1
[26] = tested on: Rattus norvegicus; experiment: Biodistribution in spleen of immature female rat after 1 hr administration of 3 micro Ci (111 kBq) in the absence of 60 microg estradiol; format: ADME, organism-based; conditions: in vivo; outline: as §1
[27] = tested on: Rattus norvegicus; experiment: Biodistribution in thyroid of immature female rat after 12 hour administration of 3 micro Ci (111 kBq) in the absence of 60 microg estradiol; format: ADME, organism-based, Thyroid gland; conditions: in vivo; outline: as §1
[28] = tested on: Rattus norvegicus; experiment: Biodistribution in thyroid of immature female rat after 3 hour administration of 3 micro Ci (111 kBq) in the absence of 60 microg estradiol; format: ADME, organism-based, Thyroid gland; conditions: in vivo; outline: as §1
[29] = tested on: Rattus norvegicus; experiment: Biodistribution in blood of immature female rat after 1 hr administration of 3 micro Ci (111 kBq) in the absence of 60 microg estradiol; format: ADME, organism-based; conditions: in vivo; outline: as §2
[30] = tested on: Rattus norvegicus; experiment: Biodistribution in thyroid of immature female rat after 1 hr administration of 3 micro Ci (111 kBq) in the presence of (+E2); format: ADME, organism-based, Thyroid gland; conditions: in vivo; outline: as §1

Sequence of Estrogen receptor (Mus musculus) (O08537 whole entry, looked up): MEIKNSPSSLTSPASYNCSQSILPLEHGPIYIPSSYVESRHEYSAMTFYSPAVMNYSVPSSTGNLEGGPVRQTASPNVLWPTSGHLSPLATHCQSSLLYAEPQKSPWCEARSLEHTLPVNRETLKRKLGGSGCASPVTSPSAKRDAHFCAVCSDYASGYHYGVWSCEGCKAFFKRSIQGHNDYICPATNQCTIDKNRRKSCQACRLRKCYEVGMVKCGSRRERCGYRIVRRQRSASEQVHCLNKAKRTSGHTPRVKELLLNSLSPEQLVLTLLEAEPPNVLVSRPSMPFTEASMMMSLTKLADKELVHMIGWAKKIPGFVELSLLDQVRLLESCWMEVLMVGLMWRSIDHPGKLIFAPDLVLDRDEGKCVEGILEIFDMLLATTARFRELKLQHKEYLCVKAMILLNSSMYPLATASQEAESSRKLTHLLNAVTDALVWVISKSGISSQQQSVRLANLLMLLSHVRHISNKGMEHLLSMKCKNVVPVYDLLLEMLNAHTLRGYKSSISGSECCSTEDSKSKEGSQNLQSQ
Sequence of Estrogen receptor (Mus musculus) (P19785 whole entry, looked up): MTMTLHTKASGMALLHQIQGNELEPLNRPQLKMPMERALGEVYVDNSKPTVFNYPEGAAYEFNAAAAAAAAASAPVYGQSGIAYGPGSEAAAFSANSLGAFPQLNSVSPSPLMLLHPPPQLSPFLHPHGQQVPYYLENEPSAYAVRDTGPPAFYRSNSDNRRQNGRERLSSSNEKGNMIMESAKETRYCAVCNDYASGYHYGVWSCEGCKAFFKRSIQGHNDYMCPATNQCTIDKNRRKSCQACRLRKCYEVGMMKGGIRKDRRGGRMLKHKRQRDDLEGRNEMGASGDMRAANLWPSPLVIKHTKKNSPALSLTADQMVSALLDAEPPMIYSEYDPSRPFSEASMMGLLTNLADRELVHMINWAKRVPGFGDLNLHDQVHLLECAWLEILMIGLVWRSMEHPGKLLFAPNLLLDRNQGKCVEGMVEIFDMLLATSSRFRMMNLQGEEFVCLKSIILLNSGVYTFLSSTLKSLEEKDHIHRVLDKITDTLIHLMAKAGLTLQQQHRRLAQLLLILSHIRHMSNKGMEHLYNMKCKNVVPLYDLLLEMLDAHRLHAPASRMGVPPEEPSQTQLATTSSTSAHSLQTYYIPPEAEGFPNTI

Question: Which results are given for C[C@@H]1Cc2cc(O)c(F)cc2[C@H]2CC[C@@]3(C)[C@@H](CC[C@@]3(O)/C=C\I)[C@H]12?
Answer: ID/g [1]: 0.74%; RBA [2]: 28.6; ID/g [3]: 0.32%; ID/g [4]: 0.32%; ID/g [5]: 0.36%; ID/g [6]: 3.84%; ID/g [7]: 0.32%; uterus-to-blood ratio of %ID/g [8]: 8.3%; uterus to blood ratio [9]: 11.08%; uterus-to-nontarget tissue uptake ratio [10]: 5.13%; ID/g [11]: 0.69%; ID/g [12]: 2.51%; ID/g [13]: 0.47%; uterus to nontarget tissue ratio [14]: 15.99%; ID/g [15]: 0.51%; ID/g [16]: 0.62%; ID/g [17]: 0.53%; uterus-to-nontarget tissue uptake ratio [18]: 0.76%; ID/g [19]: 424%; ID/g [20]: 2.02%; ID/g [21]: 0.25%; ID/g [22]: 0.42%; ID/g [23]: 3.76%; ID/g [24]: 1.58%; ID/g [25]: 0.36%; ID/g [26]: 1.12%; ID/g [27]: 745%; ID/g [28]: 202%; ID/g [29]: 0.45%; ID/g [30]: 204%

Question: Which ID/g [1] does the source give for C[C@]12CC[C@@H]3c4cc(F)c(O)cc4CC[C@H]3[C@@H]1CC[C@@]2(O)/C=C\I here?
Answer: 0.29%

Question: And the RBA [2]?
Answer: 53.7

Question: What about the ID/g [3] of the same compound?
Answer: 0.58%

Question: And the ID/g [4]?
Answer: 0.17%

Question: What about the ID/g [5] of the same compound?
Answer: 0.14%

Question: What about the ID/g [6] of the same compound?
Answer: 2.51%

Question: And the ID/g [7]?
Answer: 0.42%

Question: And the “uterus-to-blood ratio of %ID/g” value [8]?
Answer: 7.34%

Question: And the “uterus to blood ratio” value [9]?
Answer: 12.09%

Question: What about the “uterus-to-nontarget tissue uptake ratio” value [10] of the same compound?
Answer: 7.32%

Question: And the ID/g [11]?
Answer: 0.53%

Question: And the ID/g [12]?
Answer: 1.16%

Question: And the ID/g [13]?
Answer: 0.17%

Question: And the “uterus to nontarget tissue ratio” value [14]?
Answer: 20.54%

Question: And the ID/g [15]?
Answer: 0.2%

Question: And the ID/g [16]?
Answer: 0.65%

Question: And the ID/g [17]?
Answer: 0.57%

Question: And the “uterus-to-nontarget tissue uptake ratio” value [18]?
Answer: 0.51%

Question: What about the ID/g [19] of the same compound?
Answer: 149.9%

Question: And the ID/g [20]?
Answer: 2.19%

Question: What about the ID/g [21] of the same compound?
Answer: 0.12%

Question: And the ID/g [22]?
Answer: 0.75%

Question: And the ID/g [23]?
Answer: 4.41%

Question: What about the ID/g [24] of the same compound?
Answer: 2.88%

Question: And the ID/g [25]?
Answer: 0.39%

Question: What about the ID/g [26] of the same compound?
Answer: 0.55%

Question: And the ID/g [27]?
Answer: 365%

Question: And the ID/g [28]?
Answer: 75.3%

Question: And the ID/g [29]?
Answer: 0.61%

Question: What about the ID/g [30] of the same compound?
Answer: 36.11%
